Legend:
HeLa [1] = experiment: Induction of cell cycle arrest in human HeLa cells assessed as accumulation at G1 phase at 5 uM after 24 hrs by flow cytometry relative to control; format: functional
Summary of the method: (§1)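 Cells were seeded at 3×10⁵ per well in 6-well plates and treated after overnight incubation for 24 and 48 h. They were trypsinized, washed three times in PBS, fixed in cold ethanol and stored at −20 °C. Pellets were washed twice in PBS and treated with RNase A at 37 °C for 15 min, then stained with PI for 30 min in the dark. DNA content was measured by flow cytometry.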

HeLa [2] = experiment: Induction of cell cycle arrest in human HeLa cells assessed as accumulation at G2/M phase at 5 uM after 24 hrs by flow cytometry relative to control; format: functional; summary of the method: as §1
HeLa [3] = experiment: Induction of cell cycle arrest in human HeLa cells assessed as accumulation at S phase at 5 uM after 24 hrs by flow cytometry relative to control; format: functional; summary of the method: as §1
HeLa [4] = experiment: Induction of cell cycle arrest in human HeLa cells assessed as accumulation at subG1 phase at 5 uM after 24 hrs by flow cytometry relative to control; format: functional; summary of the method: as §1
HeLa [5] = experiment: Induction of cell cycle arrest in human HeLa cells assessed as accumulation at G1 phase at 5 uM after 48 hrs by flow cytometry relative to control; format: functional; summary of the method: as §1
HeLa [6] = experiment: Induction of cell cycle arrest in human HeLa cells assessed as accumulation at G2/M phase at 5 uM after 48 hrs by flow cytometry relative to control; format: functional; summary of the method: as §1
HeLa [7] = experiment: Induction of cell cycle arrest in human HeLa cells assessed as accumulation at S phase at 5 uM after 48 hrs by flow cytometry relative to control; format: functional; summary of the method: as §1
HeLa [8] = experiment: Induction of cell cycle arrest in human HeLa cells assessed as accumulation at subG1 phase at 5 uM after 48 hrs by flow cytometry relative to control; format: functional; summary of the method: as §1
HeLa [9] = experiment: Cytostatic activity against human HeLa cells assessed as inhibition of cell proliferation after 72 hrs by MTT assay; format: functional, cell-based
Summary of the method: (§2)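 Monolayer cells grown in DMEM with 10% FBS were seeded on day 0 at 3000–6000 cells/well, set by each line's doubling time. Agents were added the next step in five 10-fold dilutions (0.01–100) for 72 h, with DMSO ≤0.1% and a solvent control. MTT absorbance was converted to percentage growth versus untreated wells on the same plate. Where all PGs exceeded 50, the top concentration was reported as ">". ANOVA/Tukey, p<0.05.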

MCF7 [10] = experiment: Cytostatic activity against human MCF7 cells assessed as inhibition of cell proliferation after 72 hrs by MTT assay; format: functional, cell-based; conditions: MCF7, 72 h; summary of the method: as §2
HepG2 = experiment: Cytostatic activity against human HepG2 cells assessed as inhibition of cell proliferation after 72 hrs by MTT assay; format: functional, cell-based; conditions: HepG2, 72 h; summary of the method: as §2
SW-620 = experiment: Cytostatic activity against human SW620 cells assessed as inhibition of cell proliferation after 72 hrs by MTT assay; format: functional, cell-based; conditions: SW-620, 72 h; summary of the method: as §2
MIA PaCa-2 = experiment: Cytostatic activity against human MIAPaCa2 cells assessed as inhibition of cell proliferation after 72 hrs by MTT assay; format: functional, cell-based; conditions: MIA PaCa-2, 72 h; summary of the method: as §2
WI-38 = experiment: Cytotoxicity against human WI38 cells assessed as inhibition of cell proliferation after 72 hrs by MTT assay; format: cell-based; conditions: WI-38, 72 h; summary of the method: as §2
HeLa [11] = experiment: Induction of cell cycle arrest in human HeLa cells assessed as accumulation at G1 phase at 10 uM after 24 hrs by flow cytometry (reference value: 44.8 +/- 11.2%); format: functional; summary of the method: as §1
HeLa [12] = experiment: Induction of cell cycle arrest in human HeLa cells assessed as accumulation at G2/M phase at 10 uM after 24 hrs by flow cytometry (reference value: 10.9 +/- 2.6%); format: functional; summary of the method: as §1
HeLa [13] = experiment: Induction of cell cycle arrest in human HeLa cells assessed as accumulation at S phase at 10 uM after 24 hrs by flow cytometry (reference value: 44.4 +/- 8.7%); format: functional; summary of the method: as §1
HeLa [14] = experiment: Induction of cell cycle arrest in human HeLa cells assessed as accumulation at subG1 phase at 10 uM after 24 hrs by flow cytometry (reference value: 0.49 +/- 0.2%); format: functional; summary of the method: as §1
HeLa [15] = experiment: Induction of cell cycle arrest in human HeLa cells assessed as accumulation at G1 phase at 10 uM after 48 hrs by flow cytometry (reference value: 56.1 +/- 0.1%); format: functional; summary of the method: as §1
HeLa [16] = experiment: Induction of cell cycle arrest in human HeLa cells assessed as accumulation at G2/M phase at 10 uM after 48 hrs by flow cytometry (reference value: 3.25 +/- 0.1%); format: functional; summary of the method: as §1
HeLa [17] = experiment: Induction of cell cycle arrest in human HeLa cells assessed as accumulation at S phase at 10 uM after 48 hrs by flow cytometry (reference value: 40.6 +/- 0.1%); format: functional; summary of the method: as §1
HeLa [18] = experiment: Induction of cell cycle arrest in human HeLa cells assessed as accumulation at subG1 phase at 10 uM after 48 hrs by flow cytometry (reference value: 0.16 +/- 0.01%); format: functional; summary of the method: as §1
MCF7 [19] = experiment: Induction of cell cycle arrest in human MCF7 cells assessed as accumulation at G1 phase at 5 uM after 24 hrs by flow cytometry (reference value: 50.7 +/- 3.1%); format: functional; summary of the method: as §1
MCF7 [20] = experiment: Induction of cell cycle arrest in human MCF7 cells assessed as accumulation at G2/M phase at 5 uM after 24 hrs by flow cytometry (reference value: 15.9 +/- 2.7%); format: functional; summary of the method: as §1
MCF7 [21] = experiment: Induction of cell cycle arrest in human MCF7 cells assessed as accumulation at S phase at 5 uM after 24 hrs by flow cytometry (reference value: 33.4 +/- 0.4%); format: functional; summary of the method: as §1
MCF7 [22] = experiment: Induction of cell cycle arrest in human MCF7 cells assessed as accumulation at subG1 phase at 5 uM after 24 hrs by flow cytometry (reference value: 0.68 +/- 0.4%); format: functional; summary of the method: as §1
MCF7 [23] = experiment: Induction of cell cycle arrest in human MCF7 cells assessed as accumulation at G1 phase at 10 uM after 24 hrs by flow cytometry (reference value: 50.7 +/- 3.1%); format: functional; summary of the method: as §1
MCF7 [24] = experiment: Induction of cell cycle arrest in human MCF7 cells assessed as accumulation at G2/M phase at 10 uM after 24 hrs by flow cytometry (reference value: 15.9 +/- 2.7%); format: functional; summary of the method: as §1
MCF7 [25] = experiment: Induction of cell cycle arrest in human MCF7 cells assessed as accumulation at S phase at 10 uM after 24 hrs by flow cytometry (reference value: 33.4 +/- 0.4%); format: functional; summary of the method: as §1
MCF7 [26] = experiment: Induction of cell cycle arrest in human MCF7 cells assessed as accumulation at subG1 phase at 10 uM after 24 hrs by flow cytometry (reference value: 0.68 +/- 0.4%); format: functional; summary of the method: as §1
MCF7 [27] = experiment: Induction of cell cycle arrest in human MCF7 cells assessed as accumulation at G1 phase at 5 uM after 48 hrs by flow cytometry (reference value: 52.3 +/- 6.1%); format: functional; summary of the method: as §1
MCF7 [28] = experiment: Induction of cell cycle arrest in human MCF7 cells assessed as accumulation at G2/M phase at 5 uM after 48 hrs by flow cytometry (reference value: 6.82 +/- 0.3%); format: functional; summary of the method: as §1
MCF7 [29] = experiment: Induction of cell cycle arrest in human MCF7 cells assessed as accumulation at S phase at 5 uM after 48 hrs by flow cytometry (reference value: 40.9 +/- 5.7%); format: functional; summary of the method: as §1
MCF7 [30] = experiment: Induction of cell cycle arrest in human MCF7 cells assessed as accumulation at subG1 phase at 5 uM after 48 hrs by flow cytometry (reference value: 0.51 +/- 0.01%); format: functional; summary of the method: as §1
MCF7 [31] = experiment: Induction of cell cycle arrest in human MCF7 cells assessed as accumulation at G1 phase at 10 uM after 48 hrs by flow cytometry (reference value: 52.3 +/- 6.1%); format: functional; summary of the method: as §1
MCF7 [32] = experiment: Induction of cell cycle arrest in human MCF7 cells assessed as accumulation at G2/M phase at 10 uM after 48 hrs by flow cytometry (reference value: 6.82 +/- 0.3%); format: functional; summary of the method: as §1
MCF7 [33] = experiment: Induction of cell cycle arrest in human MCF7 cells assessed as accumulation at S phase at 10 uM after 48 hrs by flow cytometry (reference value: 40.9 +/- 5.7%); format: functional; summary of the method: as §1
MCF7 [34] = experiment: Induction of cell cycle arrest in human MCF7 cells assessed as accumulation at subG1 phase at 10 uM after 48 hrs by flow cytometry (reference value: 0.51 +/- 0.01%); format: functional; summary of the method: as §1

SMILES: O=C1O/C(=C\Cn2ccc(NC(=O)c3ccccc3)nc2=O)C(OCc2ccccc2)=C1OCc1ccccc1
- Activity (HeLa [1]): 47.1%
- Activity (HeLa [2]): 13.1%
- Activity (HeLa [3]): 39.9%
- Activity (HeLa [4]): 0.04%
- Activity (HeLa [5]): 60.8%
- Activity (HeLa [6]): 2.8%
- Activity (HeLa [7]): 36.5%
- Activity (HeLa [8]): 0.27%
- IC50 (HeLa [9]): 7.2 µM
- IC50 (MCF7 [10]): 2.03 µM
- IC50 (HepG2): 1.98 µM
- IC50 (SW-620): > 100 µM
- IC50 (MIA PaCa-2): 24.2 µM
- IC50 (WI-38): 8.49 µM
- Activity (HeLa [11]): 37.9%
- Activity (HeLa [12]): 8.45%
- Activity (HeLa [13]): 53.7%
- Activity (HeLa [14]): 0.2%
- Activity (HeLa [15]): 52.3%
- Activity (HeLa [16]): 8.3%
- Activity (HeLa [17]): 39.5%
- Activity (HeLa [18]): 0.56%
- Activity (MCF7 [19]): 57.9%
- Activity (MCF7 [20]): 13.8%
- Activity (MCF7 [21]): 28.3%
- Activity (MCF7 [22]): 0.42%
- Activity (MCF7 [23]): 54.3%
- Activity (MCF7 [24]): 6.54%
- Activity (MCF7 [25]): 39.2%
- Activity (MCF7 [26]): 0.2%
- Activity (MCF7 [27]): 50.6%
- Activity (MCF7 [28]): 13.9%
- Activity (MCF7 [29]): 35.6%
- Activity (MCF7 [30]): 0.37%
- Activity (MCF7 [31]): 56.6%
- Activity (MCF7 [32]): 5.52%
- Activity (MCF7 [33]): 38%
- Activity (MCF7 [34]): 0.32%
